Reference: ChEMBL document CHEMBL4480458, “Synthesis and Anti-inflammatory Evaluation of ( R)-, ( S)-, and (±)-Sanjuanolide Isolated from Dalea frutescens” (J Nat Prod, 2019)
Active and inactive are the calls of the source. The rule behind the calls is not given here.

Columns and labels:
Format in all cases: functional, cell-based
RAW264.7 [1] = experiment: Antiinflammatory activity in mouse RAW264.7 cells assessed as inhibition of LPS-induced IL-6 production pretreated for 30 mins followed by LPS-stimulation and measured after 24 hrs by ELISA
In short: (§1)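 RAW 264.7 cells were seeded at 400 000 per well in DMEM and held for 24 h at 37 °C, 5% CO2. They were pretreated 30 min with vehicle or compound at 1, 2.5, 5 or 10 μM, then stimulated with LPS at 0.5 μg/mL for 24 h. Supernatant cytokine was measured by ELISA. IC50 was taken from the concentration series, and significance was tested against LPS vehicle.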

RAW264.7 [2] = experiment: Antiinflammatory activity in mouse RAW264.7 cells assessed as inhibition of LPS-induced IL1beta mRNA expression pretreated for 30 mins followed by LPS-stimulation and measured after 24 hrs by trizol reagent based qRT-PCR analysis
In short: (§2)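 RAW 264.7 macrophages were grown in DMEM with 10% FBS and penicillin/streptomycin at 37 °C, 5% CO2. Cells were plated at 7.0 × 10^5/plate and incubated overnight, then pretreated 30 min with compound at 2.5 or 10 μM before LPS at 1.0 μg/mL for 24 h. Total RNA was extracted and qPCR was run, with each gene normalized to β-actin. Values are % of LPS control, mean ± SEM of three independent experiments, Student's t test.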

RAW264.7 [3] = experiment: Antiinflammatory activity in mouse RAW264.7 cells assessed as inhibition of LPS-induced IL-6 mRNA expression pretreated for 30 mins followed by LPS-stimulation and measured after 24 hrs by trizol reagent based qRT-PCR analysis; in short: as §2
RAW264.7 [4] = experiment: Antiinflammatory activity in mouse RAW264.7 cells assessed as inhibition of LPS-induced TNFalpha mRNA expression pretreated for 30 mins followed by LPS-stimulation and measured after 24 hrs by trizol reagent based qRT-PCR analysis; in short: as §2
RAW264.7 [5] = experiment: Antiinflammatory activity in mouse RAW264.7 cells assessed as inhibition of LPS-induced ICAM1 mRNA expression pretreated for 30 mins followed by LPS-stimulation and measured after 24 hrs by trizol reagent based qRT-PCR analysis; in short: as §2
RAW264.7 [6] = experiment: Antiinflammatory activity in mouse RAW264.7 cells assessed as inhibition of LPS-induced TNFalpha production pretreated for 30 mins followed by LPS-stimulation and measured after 24 hrs by ELISA; in short: as §1
RAW264.7 [7] = experiment: Antiinflammatory activity in mouse RAW264.7 cells assessed as inhibition of LPS-induced […] mRNA expression pretreated for 30 mins followed by LPS-stimulation and measured after 24 hrs by trizol reagent based qRT-PCR analysis; in short: as §2
RAW264.7 [8] = experiment: Antiinflammatory activity in mouse RAW264.7 cells assessed as inhibition of LPS-induced COX2 mRNA expression pretreated for 30 mins followed by LPS-stimulation and measured after 24 hrs by trizol reagent based qRT-PCR analysis; in short: as §2

IC50 (RAW264.7 [1]) [µM] | IC50 (RAW264.7 [6]) [µM] | SMILES | inhibition (RAW264.7 [2]) | inhibition (RAW264.7 [3]) | inhibition (RAW264.7 [4]) | inhibition (RAW264.7 [5]) | inhibition (RAW264.7 [7]) | inhibition (RAW264.7 [8]) | inhibition (RAW264.7 [1]) | inhibition (RAW264.7 [6])
1.1 | 1.2 | C=C(C)[C@H](O)Cc1c(O)ccc(C(=O)/C=C/c2ccccc2)c1O | Active | Active | Active | Active | Active | Active | – | –
1.1 | 1.6 | C=C(C)C(O)Cc1c(O)ccc(C(=O)/C=C/c2ccccc2)c1O (racemic) | Active | Active | Active | Active | Active | Active | – | –
– | – | C=C(C)[C@@H](O)Cc1c(O)ccc(C(=O)/C=C/c2ccccc2)c1O | – | – | – | – | – | – | inactive | inactive
